Experimental data as given in ChEMBL document CHEMBL1127817, “Antitumor agents. 150. 2',3',4',5',5,6,7-substituted 2-phenyl-4-quinolones and related compounds: their synthesis, cytotoxicity, and inhibition of tubulin polymerization” (J Med Chem, 1994).

Legend:
Tubulin beta chain = Tubulin beta chain (Bos taurus, UniProt Q6B856); assay: Inhibition of tubulin polymerization; type: functional
SK-MEL-5 = assay: In vitro inhibition of tumor cell growth of SK-Mel-5, melanoma cell line; type: functional; conditions: Homo sapiens
SF-295 = assay: In vitro inhibition of tumor cell growth of SF-295, CNS tumor cell line; type: functional; conditions: Homo sapiens
OVCAR-3 = assay: In vitro inhibition of tumor cell growth of OVCAR-3, ovarian cancer cell line; type: functional; conditions: Homo sapiens
Tubulin (Bos taurus) = Tubulin (Bos taurus) (UniProt Q6B856+Q862L2+Q862F3); assay: Inhibition of colchicine binding to tubulin isolated from bovine brain tissue; type: functional; parameters: concentration or dose not given beside the values; conditions: concentration not given here
How it was run: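 1.0 μM tubulin incubated with 5.0 μM [3H]colchicine and 5.0 μM test agent; bound colchicine measured by DEAE-cellulose filter technique.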

RXF 393 = assay: In vitro inhibition of tumor cell growth of RXF-393, renal cancer cell line; type: functional; conditions: Homo sapiens
SF-268 [1] = assay: In vitro inhibition of tumor cell growth of SF-268, CNS tumor cell line; type: functional; conditions: Homo sapiens
NCI-H226 = assay: In vitro inhibition of tumor cell growth of NCI-H226, a non small-cell lung cancer cell line; type: functional; conditions: Homo sapiens
HCT-116 = assay: In vitro inhibition of tumor cell growth of HCT116, colon cancer cell line; type: functional; conditions: Homo sapiens
KM-20L2 [2] = assay: In vitro inhibition of tumor cell growth of KM20L2, colon cancer cell line; type: functional; conditions: Homo sapiens
SF-268 [3] = assay: In vitro inhibition of tumor cell growth ofSF-268, CNS tumor cell line; type: functional; conditions: Homo sapiens
DMS-114 = assay: In vitro inhibition of tumor cell growth of DMS114, a small-cell lung cancer cell line; conditions: Homo sapiens
KM-20L2 [4] = assay: Inhibition of in vitro tumor cell growth in KM20L2, colon cancer cell line; type: functional; conditions: Homo sapiens

Chain of Tubulin beta chain (Q6B856 whole entry): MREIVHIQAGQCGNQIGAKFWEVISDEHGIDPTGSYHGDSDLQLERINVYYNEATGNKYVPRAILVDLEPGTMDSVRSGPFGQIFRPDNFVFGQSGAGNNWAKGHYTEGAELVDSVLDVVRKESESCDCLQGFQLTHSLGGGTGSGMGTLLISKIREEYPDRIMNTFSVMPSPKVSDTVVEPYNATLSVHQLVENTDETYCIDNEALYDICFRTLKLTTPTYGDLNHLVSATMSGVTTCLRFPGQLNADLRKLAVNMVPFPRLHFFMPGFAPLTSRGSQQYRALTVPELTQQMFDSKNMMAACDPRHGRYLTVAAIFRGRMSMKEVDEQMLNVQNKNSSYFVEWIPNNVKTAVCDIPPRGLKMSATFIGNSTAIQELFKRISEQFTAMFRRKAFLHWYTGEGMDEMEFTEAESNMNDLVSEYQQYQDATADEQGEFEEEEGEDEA

Row | Compound | IC50 (Tubulin beta chain) [nM] | GI50 (SK-MEL-5) [nM] | GI50 (SF-295) [nM] | GI50 (OVCAR-3) [nM] | inhibition (Tubulin (Bos taurus)) [%] | GI50 (RXF 393) [nM] | GI50 (SF-268 [1]) [nM] | GI50 (NCI-H226) [nM] | GI50 (HCT-116) [nM] | GI50 (KM-20L2 [2]) [nM] | GI50 (SF-268 [3]) [nM] | GI50 (DMS-114) [nM] | GI50 (KM-20L2 [4]) [nM]
1 | COc1ccc2nc(-c3cccc(N(C)C)c3)cc(O)c2c1 | 840 | 195 | 204 | 170 | 18 | 120 | 603 | 372 | 195 |  |  |  | 
2 | Cc1ccc(-c2cc(O)c3cc4c(cc3n2)OCO4)cc1 |  | 1740 | 1910 | 427 | 12 |  | 2190 | 1580 | 676 | 1410 |  |  | 
3 | COc1cccc(-c2cc(O)c3cc4c(cc3n2)OCO4)c1 | 570 | 37.1 | 91.2 | 45.7 |  | 45.7 |  | 200 | 174 | 182 | 132 | 240 | 
4 | O=c1cc(-c2ccccc2F)[nH]c2cc3c(cc12)OCO3 | 850 | 20.9 | 55 | 81.3 | 37 |  | 2290 | 447 | 60.3 |  |  | 513 | 
5 | COc1ccc2nc(-c3ccccc3)cc(O)c2c1 | 610 |  |  |  | 11 |  |  |  |  |  |  |  | 
6 | Oc1cc(-c2ccccc2Cl)nc2cc3c(cc12)OCO3 | 890 | 36.3 |  | 77.6 | 24 |  | 692 | 263 | 87.1 |  |  |  | 
7 | COc1ccccc1-c1cc(O)c2cc3c(cc2n1)OCO3 | 14000 | 89100 | 20900 | 39800 |  | 15100 |  | 22900 | 28200 |  | 64600 | 25100 | 18600
8 | COc1cccc(-c2cc(O)c3cc(OC)ccc3n2)c1 | 740 | 117 | 151 |  | 13 | 191 | 229 | 347 | 155 |  |  |  | 
9 | COc1cc(OC)cc(-c2cc(O)c3cc4c(cc3n2)OCO4)c1 | 620 | 309 | 257 | 195 | 31 | 219 | 708 | 219 | 316 | 708 |  | 302 | 
10 | COc1ccc(-c2cc(O)c3cc4c(cc3n2)OCO4)c(OC)c1OC | > 40000 | > 100000 | 75900 | > 100000 |  | > 100000 | > 100000 | > 100000 | > 100000 | > 100000 |  | 29500 | 
